These results are taken from ChEMBL document CHEMBL1155063 (Bioorg Med Chem, 2008).

The target of data set [1] is T1, Telomerase reverse transcriptase (Homo sapiens, UniProt O14746). As to the kind of experiment: Effect on human TERT expressed in H1299 cells at 10 uM after 24 hrs by SEAP assay relative to control.
The nature of data set [2]: Cytotoxicity against human H1299 cells at 100 uM after 48 hrs by MTT assay realtive to control. It is filed as functional. To be noted: NCI-H1299, 48 h. In short, it runs like this: (§1)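 H1299 non-small-cell lung cells were kept in RPMI 1640 with 10% FBS and penicillin/streptomycin at 37 °C under 5% CO2. About 2 × 10^3 cells per well were pre-incubated for 24 h. Compound was added from freshly made DMSO solution diluted in complete medium and left for 48 h. MTT was then added for 4 h at 37 °C, followed by 20% SDS/50% DMF lysis buffer for 16 h at 37 °C, and absorbance read at 550 nm.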
(Formazan colour is commonly taken as a measure of viable cells.)

Data set [3] in a line: Cell viability of human H1299 cells at 1 uM after 48 hrs by MTT assay relative to control. The following applies: NCI-H1299, 48 h.
Data set [4] in a line: Cytotoxicity against human TERT immortalized BJ1 cells at 10 uM after 48 hrs by MTT assay relative to control. It is filed as cell-based, BJ. An outline of the steps:
(§2)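 hTERT-immortalized BJ1 fibroblasts were grown in DMEM with 10% FCS, 1 mM pyruvate and 4 mM […]. Cells (about 2 × 10^3 per well) were seeded and held 24 h at 37 °C. Compounds were freshly dissolved in DMSO, diluted into medium and left on the cells 48 h. MTT was added for 4 h, then SDS/DMF lysis buffer for 16 h. Absorbance was read at 550 nm and expressed relative to untreated cells (100%).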

The target in data set [5] is T1, Telomerase reverse transcriptase. As to the kind of experiment: Inhibition of G-quadruplex-induced human TERT in H1299 cells by TRAP assay. It is filed as cell-based. In short, it runs like this:
(§3)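 Modified TRAP assay using 2 µg total lysate from H1299 lung cancer cells as the telomerase source. Compounds were tested at 1, 5, 10 and 20 µM. Products were resolved on 10% polyacrylamide gels and stained with SYBR Green. A Taq-polymerase internal control was included, along with positive and negative controls.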

Data set [6] can be described thus: Cytotoxicity against human TERT immortalized BJ1 cells at 100 uM after 48 hrs by MTT assay relative to control. It is filed as cell-based, BJ. In short, it runs like this: as §2
Data set [7] is described as follows: Cytotoxicity against human H1299 cells at 10 uM after 48 hrs by MTT assay realtive to control. It is filed as functional. To be noted: NCI-H1299, 48 h. In short, it runs like this:
as §1

Data set [8] deals with T1, Telomerase reverse transcriptase. As to the kind of experiment: Effect on human TERT expressed in H1299 cells at 100 uM after 24 hrs by SEAP assay relative to control.
A short description of data set [9]: Cytotoxicity against human TERT immortalized BJ1 cells at 1 uM after 48 hrs by MTT assay relative to control. It is filed as cell-based, BJ. In short, it runs like this: as §2
The target of data set [10] is T1, Telomerase reverse transcriptase. Kind of data set: Inhibition of telomerase in human H1299 cells at 1 to 20 uM by TRAP assay. It is filed as cell-based. In short, it runs like this:
as §3

The target is the same in data set [11]. As to the kind of experiment: Effect on human TERT expressed in H1299 cells at 1 uM after 24 hrs by SEAP assay relative to control.

Molecules are shown by their SMILES. Calls of active or inactive are those of the source. The calls are words filed in the database; no cut-off is given here.

T1 sequence (O14746 whole entry): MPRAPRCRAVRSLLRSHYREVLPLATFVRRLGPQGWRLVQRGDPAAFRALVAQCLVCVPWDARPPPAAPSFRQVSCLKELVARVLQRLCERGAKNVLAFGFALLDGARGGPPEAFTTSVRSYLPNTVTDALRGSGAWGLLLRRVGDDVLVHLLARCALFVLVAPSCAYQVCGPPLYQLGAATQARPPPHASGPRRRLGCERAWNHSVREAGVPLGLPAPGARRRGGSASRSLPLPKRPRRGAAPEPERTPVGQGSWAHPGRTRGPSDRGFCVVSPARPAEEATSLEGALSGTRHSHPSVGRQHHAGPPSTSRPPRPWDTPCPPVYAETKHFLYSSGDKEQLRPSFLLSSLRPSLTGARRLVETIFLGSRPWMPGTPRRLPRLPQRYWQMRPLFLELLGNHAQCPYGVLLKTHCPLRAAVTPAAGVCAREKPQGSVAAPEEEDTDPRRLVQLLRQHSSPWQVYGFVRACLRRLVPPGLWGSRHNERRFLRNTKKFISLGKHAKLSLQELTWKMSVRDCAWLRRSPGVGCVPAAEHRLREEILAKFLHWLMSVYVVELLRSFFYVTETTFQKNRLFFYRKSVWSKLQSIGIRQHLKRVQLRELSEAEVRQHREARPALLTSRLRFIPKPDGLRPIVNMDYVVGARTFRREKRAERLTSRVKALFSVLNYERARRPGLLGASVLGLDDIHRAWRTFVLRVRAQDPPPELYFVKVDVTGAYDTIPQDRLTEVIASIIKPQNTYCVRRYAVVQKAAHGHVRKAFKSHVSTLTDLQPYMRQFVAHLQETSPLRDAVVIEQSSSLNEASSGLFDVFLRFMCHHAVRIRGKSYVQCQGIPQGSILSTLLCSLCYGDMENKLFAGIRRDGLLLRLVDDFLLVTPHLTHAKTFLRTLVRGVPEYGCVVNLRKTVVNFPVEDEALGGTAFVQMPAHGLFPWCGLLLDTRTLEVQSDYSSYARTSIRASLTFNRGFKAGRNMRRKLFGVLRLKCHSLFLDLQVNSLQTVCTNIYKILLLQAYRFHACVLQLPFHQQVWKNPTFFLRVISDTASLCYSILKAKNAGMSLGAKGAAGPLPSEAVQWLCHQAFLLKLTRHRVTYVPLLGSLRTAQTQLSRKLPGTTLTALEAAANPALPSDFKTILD

`O=C(CCN1CCCCC1)Nc1ccc2c(c1)C(=O)c1cc(NC(=O)CCN3CCCCC3)ccc1C2=O`: the residual activity was 33% in data set [1], 25% in data set [8] and 55% in data set [11]. The same molecule displayed a viability at 100 µM in data set [2] of 18%. This molecule also registered a cell viability at 1 µM in [3] of 87%. Also, in data set [4], the viability at 48 h, 10 µM was 54%. In addition, the 50% inhibitory concentration (IC50) in [5] was 8.4 µM. Moreover, the viability at 48 h, 100 µM in [6] was 41%. The viability at 10 µM in data set [7] was determined as 44%. The molecule further had a viability at 48 h, 1 µM in data set [9] of 92%. Moreover, the outcome in [10] was Active.

Usually residual activity stands for the share of the control activity or signal that is left under treatment. The low end stands for a large loss of activity, the high end for a small loss of activity. The term viability denotes a read-out of living cells in per cent, often relative to untreated cells. A low value points to a greater loss of cells. What is called cell viability is the share of living cells, or the viability signal relative to a control. A high value points to better survival. As a reminder, the IC50 is the concentration that inhibits the measured activity by half.
